Key:
[1] = molecular target: T1, Microsomal triglyceride transfer protein large subunit (Homo sapiens, UniProt P55157); assay: In vitro inhibitory activity against MTP using MTP transfer assay
T1 sequence (P55157 whole entry): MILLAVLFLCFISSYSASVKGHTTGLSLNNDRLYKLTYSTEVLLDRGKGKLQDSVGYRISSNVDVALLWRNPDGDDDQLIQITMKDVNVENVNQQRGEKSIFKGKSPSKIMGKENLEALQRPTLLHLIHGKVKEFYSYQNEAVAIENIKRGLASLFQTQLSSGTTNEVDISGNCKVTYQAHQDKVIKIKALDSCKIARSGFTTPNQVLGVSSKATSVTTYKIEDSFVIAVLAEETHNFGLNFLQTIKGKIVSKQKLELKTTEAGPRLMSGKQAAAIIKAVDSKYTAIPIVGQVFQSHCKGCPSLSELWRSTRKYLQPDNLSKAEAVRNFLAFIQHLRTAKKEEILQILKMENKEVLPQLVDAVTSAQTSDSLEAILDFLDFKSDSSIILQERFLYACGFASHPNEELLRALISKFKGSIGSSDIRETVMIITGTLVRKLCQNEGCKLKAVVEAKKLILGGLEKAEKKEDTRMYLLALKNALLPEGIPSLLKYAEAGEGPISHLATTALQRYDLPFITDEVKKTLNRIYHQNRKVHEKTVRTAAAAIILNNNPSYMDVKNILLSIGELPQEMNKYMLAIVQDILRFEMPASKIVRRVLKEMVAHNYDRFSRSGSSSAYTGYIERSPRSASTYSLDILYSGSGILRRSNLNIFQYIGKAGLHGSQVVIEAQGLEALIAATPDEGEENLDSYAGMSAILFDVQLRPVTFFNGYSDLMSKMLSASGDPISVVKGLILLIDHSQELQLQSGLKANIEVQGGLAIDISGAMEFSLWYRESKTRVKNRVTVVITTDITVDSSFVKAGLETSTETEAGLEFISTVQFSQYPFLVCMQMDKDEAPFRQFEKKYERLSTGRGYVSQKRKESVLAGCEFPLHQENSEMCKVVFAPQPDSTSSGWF

[2] = test system: Rattus norvegicus; assay: Inhibition of plasma triglycerides in normolipidemic rats after 2 hr of 50 mg/kg oral dosing; format: functional
Outline: (§1)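 Overnight-fasted normolipidemic rats received a single oral dose in cornstarch vehicle. Blood was drawn at 2, 6 and 24 h post-dose and assayed for triglycerides and total cholesterol, with free access to food after the 6 h sample. Value is mean percent inhibition versus a separate vehicle-treated group, unpaired t test p < 0.05, NS = no significant change, N = 6.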

[3] = test system: Rattus norvegicus; assay: Inhibition of total cholesterol in normolipidemic rats after 6 hr of 50 mg/kg oral dosing; format: functional; outline: as §1
[4] = test system: Rattus norvegicus; assay: Inhibition of total cholesterol in normolipidemic rats after 24 hr of 50 mg/kg oral dosing; no significant change; format: functional, organism-based; set-up: dose 50 mg/kg; outline: as §1
[5] = test system: Rattus norvegicus; assay: Inhibition of total cholesterol in normolipidemic rats after 2 hr of 50 mg/kg oral dosing; format: functional; outline: as §1
[6] = test system: Rattus norvegicus; assay: Inhibition of plasma triglycerides in normolipidemic rats after 6 h of […] mg/kg oral dosing; no significant change; format: functional, organism-based; set-up: dose 50 mg/kg
[7] = test system: Rattus norvegicus; assay: Inhibition of plasma triglycerides in normolipidemic rats after 24 h of 50 mg/kg oral dosing; no significant change; format: functional, organism-based; set-up: dose 50 mg/kg; outline: as §1
[8] = test system: Rattus norvegicus; assay: Inhibition of plasma triglycerides in normolipidemic rats after 6 hr of 50 mg/kg oral dosing; format: functional; outline: as §1
[9] = test system: Rattus norvegicus; assay: Inhibition of total cholesterol in normolipidemic rats after 24 hr of 50 mg/kg oral dosing; format: functional; outline: as §1
[10] = test system: Rattus norvegicus; assay: Inhibition of plasma triglycerides in normolipidemic rats after 24 hr of 50 mg/kg oral dosing; format: functional; outline: as §1
[11] = test system: Rattus norvegicus; assay: Inhibition of total cholesterol in normolipidemic rats after 6 h of […] mg/kg oral dosing; no significant change; format: functional, organism-based; set-up: dose 50 mg/kg

Structure (SMILES)	IC50 [1] [nM]	Reduction [2] [%]	Reduction [5] [%]	other results
O=C(Nc1ccc2c(c1)CC(NS(=O)(=O)c1ccccc1)C2)c1ccccc1-c1ccccc1 (stereo not drawn)	710	–	–	–
COC(=O)N1CCN([C@@H]2Cc3ccc(NC(=O)c4cccc(C)c4-c4ccc(C(F)(F)F)cc4)cc3C2)CC1	1000	58	23	Reduction [3]: 20%; NS [4]: no significant change; NS [6]: no significant change; NS [7]: no significant change
Cc1cccc(C(=O)Nc2ccc3c(c2)CCC(NS(=O)(=O)c2cccs2)CC3)c1-c1ccc(C(F)(F)F)cc1 (stereo not drawn)	140	–	–	–
O=C(Nc1ccc2c(c1)CC(NCc1ccccc1)C2)c1ccccc1-c1ccc(C(F)(F)F)cc1 (stereo not drawn)	4800	–	–	–
COC(=O)N[C@@H]1Cc2ccc(NC(=O)c3cc(C)cc(C)c3-c3ccc(C(F)(F)F)cc3)cc2C1	90	–	–	–
COC(=O)N[C@H]1Cc2ccc(NC(=O)c3ccccc3-c3ccc(C(F)(F)F)cc3)cc2C1	68	69	20	Reduction [3]: 39%; Reduction [8]: 74%; NS [4]: no significant change; NS [7]: no significant change
COC(=O)N[C@H]1Cc2ccc(NC(=O)c3cc(C)cc(C)c3-c3ccc(C(F)(F)F)cc3)cc2C1	70	–	–	–
O=C(Nc1ccc2c(c1)CC(NS(=O)(=O)c1ccccc1)C2)c1ccccc1-c1ccc(C(F)(F)F)cc1 (stereo not drawn)	105	57	21	NS [11]: no significant change; Reduction [8]: 30%; NS [4]: no significant change; NS [7]: no significant change
Cc1cccc(C(=O)Nc2ccc3c(c2)CC(CNS(=O)(=O)c2cccs2)C3)c1-c1ccc(C(F)(F)F)cc1 (stereo not drawn)	14	–	–	–

The next lines start with results.

IC50 [1] [nM]	Structure (SMILES)	Reduction [2] [%]	Reduction [5] [%]	other results
70	COc1cccc(C(=O)Nc2ccc3c(c2)CC(NS(C)(=O)=O)C3)c1-c1ccc(Cl)cc1 (stereo not drawn)	–	–	–
150	Cc1cccc(C(=O)Nc2ccc3c(c2)CC(CNS(C)(=O)=O)C3)c1-c1ccc(C(F)(F)F)cc1 (stereo not drawn)	–	–	–
204	Cc1cccc(C(=O)Nc2ccc3c(c2)C[C@@H](NS(C)(=O)=O)C3)c1-c1ccc(C(F)(F)F)cc1	33	12	Reduction [3]: 15%; Reduction [8]: 33%; NS [4]: no significant change; NS [7]: no significant change
34	Cc1cccc(C(=O)Nc2ccc3c(c2)C[C@H](NS(C)(=O)=O)C3)c1-c1ccc(C(F)(F)F)cc1	74	27	Reduction [3]: 42%; Reduction [8]: 68%; NS [4]: no significant change; NS [7]: no significant change
100	COC(=O)NCC1Cc2ccc(NC(=O)c3cccc(C)c3-c3ccc(Cl)cc3)cc2C1 (stereo not drawn)	–	–	–
80	COC(=O)NC1CCc2ccc(NC(=O)c3cccc(C)c3-c3ccc(Cl)cc3)cc2CC1 (stereo not drawn)	–	–	–
110	COc1cccc(C(=O)Nc2ccc3c(c2)CC(NS(=O)(=O)c2ccccc2)C3)c1-c1ccc(Cl)cc1 (stereo not drawn)	–	–	–
50	COC(=O)N[C@H]1Cc2ccc(NC(=O)c3cccc(C(F)(F)F)c3-c3ccc(C(F)(F)F)cc3)cc2C1	–	–	–
20	Cc1cc(C)c(-c2ccc(C(F)(F)F)cc2)c(C(=O)Nc2ccc3c(c2)C[C@H](NS(=O)(=O)c2cccs2)C3)c1	77	21	Reduction [3]: 34%; Reduction [9]: 47%; Reduction [8]: 48%; Reduction [10]: 46%
180	Cc1cc(C)c(-c2ccc(C(F)(F)F)cc2)c(C(=O)Nc2ccc3c(c2)C[C@@H](NS(=O)(=O)c2cccs2)C3)c1	79	33	Reduction [3]: 46%; Reduction [8]: 68%; NS [4]: no significant change; NS [7]: no significant change
120	CS(=O)(=O)NC1Cc2ccc(NC(=O)c3ccccc3-c3ccc(C(F)(F)F)cc3)cc2C1 (stereo not drawn)	–	–	–
100	Cc1cccc(C(=O)Nc2ccc3c(c2)CC(NS(C)(=O)=O)C3)c1-c1ccc(Cl)cc1 (stereo not drawn)	–	–	–

— ChEMBL document CHEMBL1134325, “Diaminoindanes as microsomal triglyceride transfer protein inhibitors” (J Med Chem, 2001)
